In the library only some 4.3% were active in any assay of this set; here they are far more common.
TAAR1 antagonist – antagonists of human TAAR1. 360,000 compounds, 1.5% hits. Q96RJ0. CHO RD-HGA16 TAAR1, Fluo-8 calcium fluorescence, antagonist. inhibition, % at 3 µM;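 active means inhibition above a per-plate cutoff, the mean inhibition of test compounds on that plate plus 3 SD, cut at about 49% in these data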
Target sequence (Q96RJ0 whole entry, looked up): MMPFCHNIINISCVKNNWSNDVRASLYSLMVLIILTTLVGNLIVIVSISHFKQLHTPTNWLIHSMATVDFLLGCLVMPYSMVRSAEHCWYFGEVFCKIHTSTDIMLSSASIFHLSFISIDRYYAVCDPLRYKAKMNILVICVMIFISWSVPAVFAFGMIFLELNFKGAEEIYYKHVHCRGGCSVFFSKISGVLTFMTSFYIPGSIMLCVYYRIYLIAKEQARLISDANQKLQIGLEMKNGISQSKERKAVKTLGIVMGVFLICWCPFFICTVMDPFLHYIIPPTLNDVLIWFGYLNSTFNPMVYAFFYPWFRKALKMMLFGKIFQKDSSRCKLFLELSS
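Test system: RD-HGA16 CHO cells with stable hTAAR1 and Gα16 / Probe or stimulus: EC80 β-phenethylamine stimulus / Times: seeding 17-24 h prior, 75-min 37 °C, 30-min RT dye loading / Detection: Fluo-8 calcium-sensitive fluorescence / Read-out basis: % inhibition scaled between DMSO and EC80 PEA controls / Repeats: singlicate, one well per test compound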
OX1R antag-1 – blocks the human orexin 1 receptor; 330,000 compounds, 1.8% hits; inhibition, % at 6.6 µM; OX1R-expressing cells, FRET antagonist read-out; AID 485270; O43613; in the data active means inhibition mostly above about 38%, no sharp cut-off; inactive means mostly below about 40%
GalR3 antagonist – human GalR3 antagonism. O60755. HEK293 GalR3-CNG cAMP membrane potential fluorescence; galR3 body fused to GalR1 C-terminus. inhibition, % at 3 µM. 360,000 compounds, 0.44% hits. AID 651719;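 active means inhibition above the screen-wide average plus 3 SD, cut at about 13% in these data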;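 further: forskolin and galanin both at EC90 stimulate the cells; cAMP rise reported by CNG channel membrane potential dye signal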
TAAR1 ag – agonists of human TAAR1. Q96RJ0. CHO RD-HGA16 TAAR1, Fluo-8 calcium fluorescence; vehicle wells 0%, saturating PEA agonist 100%. activation, % at 3 µM. 360,000 compounds, 0.99% hits. AID 624467;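 active means activation above the mean activation of all test compounds in the run plus 3 SD, cut at about 38% in these data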
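Assay system: CHO-derived RD-HGA16 cells with stable Gα16 and human TAAR1; timing: 17-24 h seeding, 75 min 37 °C dye, 30 min RT; read-out: % activation from peak over basal fluorescence ratio, DMSO-to-PEA scaled; measured by: kinetic Fluo-8 calcium fluorescence; benchmarks: low control DMSO, high control PEA (EC100); doses: 3 µM single concentration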
OX1R antag-2 – human HCRTR1 antagonism | inhibition, % at 5 µM | CHO/OX1R cells, Fluo-8 calcium fluorescence, orexin A | 330,000 compounds, 0.43% hits | O43613 | AID 434989;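 active means inhibition above its plate's threshold, mean inhibition of all tested compounds on the plate plus 3 SD, cut at about 37% in these data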
CHO parental Ca – signal in parental CHO cells, OX1R antagonist counter-screen; parental CHO-K1, ATP-induced calcium, Fluo-8 fluorescence; inhibition, % at 5.6 µM; 330,000 compounds, 0.63% hits; AID 463079;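 active means inhibition above that plate's mean sample inhibition plus 3 SD, cut at about 26% in these data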
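Assay system: parental CHO cells; Read-out basis: percent inhibition of ATP-evoked calcium rise, normalized to controls; Benchmarks: ATP and no-ATP DMSO wells; Compound dosing: single nominal dose of 5.6 µM per compound; Signal: Fluo-8 calcium dye fluorescence; Also added: ATP as calcium-mobilizing challenge; Repeats: singlicate.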
Hits are given with their value; i = inactive; nt = no result shown.

SMILES	TAAR1 antagonist	OX1R antag-1	GalR3 antagonist	TAAR1 ag	OX1R antag-2	CHO parental Ca
Cc1nn(CC(=O)Nc2cccc(Cl)c2)c(=O)c2cc(-c3ccccc3)nn12	i	i	i	i	i	i
Cc1ccc(OCC(=O)NNC(=O)C2CSC3(C)CCC(=O)N23)cc1 (stereo not drawn)	i	i	i	i	i	i
O=C(COC(=O)c1ccc([N+](=O)[O-])s1)c1ccc[nH]1	i	61	i	i	i	i
COc1ccc(-n2nc3cc(C)c(NC(C)=O)cc3n2)cc1	i	i	i	i	i	i
Cc1cccc(C(=O)NNC(=O)c2c(O)c3ccccc3n(C)c2=O)c1	i	i	i	i	i	40
COc1ccccc1N1CCN(C(=O)C2CCCN(S(=O)(=O)c3ccc4c(c3)CCCN4C(C)=O)C2)CC1 (stereo not drawn)	68	i	i	i	i	i
Cc1cc(CN2CCN(c3ncc(Cc4ccccc4)cn3)CC2)cc(C)c1O	i	nt	i	i	nt	nt
Cn1c(N)c(C(=O)COC(=O)CC2CC3CCC2C3)c(=O)n(C)c1=O (stereo not drawn)	i	i	i	40.1	i	i
CCN1CCN(c2ccc(S(=O)(=O)N3CCCCC3)cc2NC(=O)Cc2ccc(Cl)c(Cl)c2)CC1	nt	i	nt	nt	i	74
CC(C)CCNC(=O)[C@@H](Cc1ccccc1)NC(=O)[C@H]1O[C@@H](n2ccc(=O)[nH]c2=O)[C@H](O)[C@@H]1O	i	nt	i	i	nt	nt
O=C(O)C1C2CCCCC2=C2CCCCC2C1C(=O)c1ccccc1 (stereo not drawn)	i	i	i	i	i	i
O=C(Nc1ccc(Br)cc1)NC1CCCCCCC1	i	i	i	i	i	40
COc1cc(/C=C(\C#N)C(=O)c2c[nH]c3ccccc23)cc(OC)c1O	i	i	i	41	i	i
O=C(COC(=O)c1ccc([N+](=O)[O-])s1)NCCc1ccccc1	nt	27	nt	nt	i	i
O=[N+]([O-])c1ccc(-c2ccc(/C=N/Nc3nc(N4CCCCC4)nc(N4CCCCC4)n3)o2)cc1	i	nt	i	i	nt	nt
CN(C)C(=O)CNc1ccn2nc(-c3cccc(OCCN4CCOCC4)c3)cc2n1	i	nt	i	i	nt	nt
O=c1nccc(Nc2ccccc2)[nH]1	i	i	i	i	i	i
Cc1ccc(SCc2c(C(=O)N/N=C/c3ccoc3)nnn2-c2nonc2N)cc1	i	44.8	i	i	i	i
COc1cc(/C=N/NC(=O)c2cc(-c3ccccc3)nc3ccccc23)ccc1O	i	i	i	i	i	i
O=C(NC1CC1)c1ccc(CSCc2ccc(Cl)cc2)o1	i	nt	i	i	nt	nt
COc1ccc([C@H]2CC(=O)C=C(c3cccc(OC)c3OC)C2)cc1OC	52	i	i	i	i	i
CC1(C(=O)NCc2ccc(Cl)c(Cl)c2)Oc2cccnc2NC1=O (stereo not drawn)	i	i	i	53	i	i
O=C(COc1ccccc1)Nc1nc(-c2ccc(S(=O)(=O)N3CCOCC3)cc2)cs1	55	i	i	i	i	i
O=C(c1cc(-c2cccs2)nc2ccccc12)N1CCN(c2ccccc2O)CC1	58.4	i	i	i	i	i
Cc1ccc(N=c2ssnc2Cl)cc1	i	i	i	41	i	i
SMILES	TAAR1 antagonist	OX1R antag-1	GalR3 antagonist	TAAR1 ag	OX1R antag-2	CHO parental Ca
CCc1nc2ccc(C(=O)N3CCCC(C(N)=O)C3)cn2c1N(C=O)CC (stereo not drawn)	i	nt	i	i	nt	nt
O=C(NC1CCN(c2ncccn2)CC1)c1ccccc1Cl	i	i	i	i	i	i
CC1CC(C)CN(C(=O)CNC(=O)c2ccc3ccccc3c2)C1 (stereo not drawn)	i	74	i	i	i	i
NS(=O)(=O)c1ccc(CNC(=O)c2cc(-c3cccnc3)nc3ccccc23)cc1	i	i	i	i	i	i
Cc1ccc2nc(/C(C#N)=C\c3cc(O)ccc3[N+](=O)[O-])[nH]c2c1	i	i	i	i	i	i
Cc1cc2oc(=O)cc(CN3CCN(c4ccc(Cl)c(Cl)c4)CC3)c2cc1Cl	i	nt	i	i	nt	nt

High-throughput results (PubChem BioAssay)
